Source: ChEMBL document CHEMBL5674883, “The Heterochromatin Landscape in Migrating Cells and the Importance of H3K27me3 for Associated Transcriptome Alterations” (Cells, 2018)

How the values were obtained:
Format in all cases: cell-based
[1] = target: T1, RNA polymerase II (Mus musculus) (UniProt P08775+Q8CFI7+P97760+A0A3Q4L2S8+Q80UW8+P61219+P62488+Q923G2+P60898+O08740+Q63871+P62876); assay: Inhibition of RNA polymerase II in mouse B16-F1 migrating cells assessed as fold change in Ndrg1-RNA stability at 0.1 mM measured by ChIP-seq analysis relative to control cells
[2] = target: T1, RNA polymerase II (Mus musculus); assay: Inhibition of RNA polymerase II in mouse B16-F1 migrating cells assessed as fold change in Xpo1-RNA stability at 0.1 mM measured by […] analysis relative to control cells
[3] = target: T1, RNA polymerase II (Mus musculus); assay: Inhibition of RNA polymerase II in mouse B16-F1 migrating cells assessed as fold change in Stx8-RNA stability at 0.1 mM measured by […] analysis relative to control cells
[4] = target: T1, RNA polymerase II (Mus musculus); assay: Inhibition of RNA polymerase II in mouse B16-F1 migrating cells assessed as fold change in Rpl14-RNA stability at 0.1 mM measured by […] analysis relative to control cells
[5] = target: Histone-lysine N-methyltransferase EZH2 (Mus musculus) (UniProt Q61188); assay: Inhibition of EZH2 in mouse B16-F1 migrating cells assessed as fold change in H3K27me3-dependent regulated Ddit4-mRNA expression at 3 uM measured by […] analysis relative to control cells
In short: (§1)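 Confluent B16-F1 cells on fibronectin-coated plates were scratched at multiple sites, washed once with DMEM and left to migrate 3 h in growth medium (37 °C, 7% CO2); unscratched cells served as control. GSK343 (3 µM) was added 3 h before lysis. Poly A mRNA was sequenced (RNA-seq), with 5 replicates for untreated and 3 for treated cells. Differential expression was called by linear model with batch correction, at FDR <0.05 and fold change ≥1.3.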

[6] = target: Histone-lysine N-methyltransferase EZH2 (Mus musculus) (UniProt Q61188); assay: Inhibition of EZH2 in mouse B16-F1 migrating cells assessed as fold change in H3K27me3-independent regulated Skil-mRNA expression at 3 uM measured by […] analysis relative to control cells; in short: as §1
[7] = target: Histone-lysine N-methyltransferase EZH2 (Mus musculus) (UniProt Q61188); assay: Inhibition of EZH2 in mouse B16-F1 migrating cells assessed as fold change in H3K27me3-dependent regulated Mir22hg-mRNA expression at 3 uM measured by […] analysis relative to control cells; in short: as §1

Histone-lysine N-methyltransferase EZH2 (Mus musculus), sequence (Q61188 whole entry): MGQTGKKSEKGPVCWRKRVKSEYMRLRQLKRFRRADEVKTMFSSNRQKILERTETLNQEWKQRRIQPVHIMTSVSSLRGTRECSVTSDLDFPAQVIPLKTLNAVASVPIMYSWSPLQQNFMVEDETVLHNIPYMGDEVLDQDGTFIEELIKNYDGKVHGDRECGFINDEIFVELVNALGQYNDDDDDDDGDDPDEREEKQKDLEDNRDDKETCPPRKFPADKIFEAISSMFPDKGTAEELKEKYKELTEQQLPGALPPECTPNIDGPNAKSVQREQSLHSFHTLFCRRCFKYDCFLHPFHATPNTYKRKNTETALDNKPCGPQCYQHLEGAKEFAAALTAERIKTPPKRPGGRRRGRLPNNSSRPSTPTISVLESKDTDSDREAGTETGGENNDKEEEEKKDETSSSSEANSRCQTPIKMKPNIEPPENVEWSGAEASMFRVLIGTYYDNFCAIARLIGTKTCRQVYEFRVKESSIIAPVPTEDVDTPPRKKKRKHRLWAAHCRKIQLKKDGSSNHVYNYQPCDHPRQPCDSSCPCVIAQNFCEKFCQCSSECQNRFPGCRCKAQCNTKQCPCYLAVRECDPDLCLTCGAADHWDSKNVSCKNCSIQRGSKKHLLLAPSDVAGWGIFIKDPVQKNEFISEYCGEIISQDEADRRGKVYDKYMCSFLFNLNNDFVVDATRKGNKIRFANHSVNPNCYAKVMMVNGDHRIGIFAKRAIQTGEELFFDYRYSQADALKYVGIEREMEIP

Row | SMILES | log2FC [1] | log2FC [2] | log2FC [3] | log2FC [4] | log2FC [5] | log2FC [6] | log2FC [7]
1 | OC[C@H]1O[C@@H](n2cnc3cc(Cl)c(Cl)cc32)[C@H](O)[C@@H]1O | 0.7 | -0.58 | 0.48 | 0.49 | – | – | –
2 | CCCc1cc(C)[nH]c(=O)c1CNC(=O)c1cc(-c2ccnc(N3CCN(C)CC3)c2)cc2c1cnn2C(C)C | – | – | – | – | -0.53 | 0.42 | 0.05
